Source: ChEMBL document CHEMBL5724801, “EUbOPEN Chemogenomics Library - Multiplex” (2024)
Several values for one entry are separate records, joined by “and”; a condition that tells them apart may be missing. Equal entries are not always repeated.

What was measured:
Fibroblast = experiment: Multiplex assay against human fibroblast; type: toxicity, cell-based
How it was run: (§1)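 Values for tubulin, mitochondrial-mass and membrane-permeability phenotypes are per cents of cells with healthy nuclei. These cells were identified by CellPathfinder machine-learning gating of live cells that had been stained at seeding with Hoechst33342, BioTracker Green Microtubule Cytoskeleton Dye, MitoTracker Red and Annexin V Alexa Fluor 680 and imaged on a CQ1 microscope at 37°C and 5% CO2 after compound addition. The gating first set Hoechst high-intensity objects apart from normal cells, then split normal cells into healthy, pyknosed or fragmented nuclei, and pyknosed cells into mitotic or apoptotic.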

U2OS = experiment: Multiplex assay against U2OS; type: toxicity, cell-based; conditions: human; how it was run: as §1
[1] = 24 h, 10 µM, compound concentration 10 uM
[2] = 48 h, 1 µM, compound concentration 1 uM
[3] = 48 h, 10 µM, compound concentration 10 uM
[4] = 12 h, 1 µM, compound concentration 1 uM
[5] = 12 h, 10 µM, compound concentration 10 uM
[6] = 24 h, 1 µM, compound concentration 1 uM

Q: `Cc1cc(=O)n(C)c2cc(N3C(=O)CC[C@H](NS(=O)(=O)CC(C)C)[C@H]3c3ccc(Cl)cc3)ccc12` was tested. Which “Population Apoptotic (%)” value (Fibroblast; [1]) did it give?
A: 43% and 42%

Q: And the “Population Fragmented Nuclei (%)” value (Fibroblast; [1])?
A: 14% and 28%

Q: And the “Population Healthy Nuclei (%)” value (Fibroblast; [1])?
A: 46% and 26%

Q: What about the “Population Hoechst High Intensity Objects (%)” value (Fibroblast; [1]) of the same compound?
A: 10% and 8%

Q: What about the “Population Membrane Permeable-Phenotype (%)” value (Fibroblast; [1]) of the same compound?
A: 0% and 17%

Q: What about the “Population Mitochondria Different-Phenotype (%)” value (Fibroblast; [1]) of the same compound?
A: 19% and 8%

Q: And the “Population Mitotic Cells (%)” value (Fibroblast; [1])?
A: 56% and 57%

Q: What about the “Population Normal (%)” value (Fibroblast; [1]) of the same compound?
A: 90% and 91%

Q: What about the “Population Pyknosed Nuclei (%)” value (Fibroblast; [1]) of the same compound?
A: 39% and 45%

Q: And the “Population Tubulin-Different-Phenotype (%)” value (Fibroblast; [1])?
A: 88% and 85%

Q: And the “Total Cell Count” value (Fibroblast; [1])?
A: 150 and 143

Q: What about the “Population Apoptotic (%)” value (Fibroblast; [2]) of the same compound?
A: 48% and 46%

Q: And the “Population Fragmented Nuclei (%)” value (Fibroblast; [2])?
A: 27% and 35%

Q: And the “Population Healthy Nuclei (%)” value (Fibroblast; [2])?
A: 54%

Q: What about the “Population Hoechst High Intensity Objects (%)” value (Fibroblast; [2]) of the same compound?
A: 2% and 7%

Q: What about the “Population Membrane Permeable-Phenotype (%)” value (Fibroblast; [2]) of the same compound?
A: 1% and 8%

Q: And the “Population Mitochondria Different-Phenotype (%)” value (Fibroblast; [2])?
A: 2% and 8%

Q: What about the “Population Mitotic Cells (%)” value (Fibroblast; [2]) of the same compound?
A: 52% and 53%

Q: And the “Population Normal (%)” value (Fibroblast; [2])?
A: 97% and 92%

Q: What about the “Population Pyknosed Nuclei (%)” value (Fibroblast; [2]) of the same compound?
A: 18% and 9%

Q: What about the “Population Tubulin-Different-Phenotype (%)” value (Fibroblast; [2]) of the same compound?
A: 27% and 73%

Q: What about the “Total Cell Count” value (Fibroblast; [2]) of the same compound?
A: 141 and 142

Q: And the “Population Apoptotic (%)” value (Fibroblast; [3])?
A: 61% and 54%

Q: What about the “Population Fragmented Nuclei (%)” value (Fibroblast; [3]) of the same compound?
A: 23% and 34%

Q: And the “Population Healthy Nuclei (%)” value (Fibroblast; [3])?
A: 38% and 37%

Q: What about the “Population Hoechst High Intensity Objects (%)” value (Fibroblast; [3]) of the same compound?
A: 15% and 10%

Q: And the “Population Membrane Permeable-Phenotype (%)” value (Fibroblast; [3])?
A: 0% and 25%

Q: What about the “Population Mitochondria Different-Phenotype (%)” value (Fibroblast; [3]) of the same compound?
A: 24% and 8%

Q: And the “Population Mitotic Cells (%)” value (Fibroblast; [3])?
A: 38% and 45%

Q: What about the “Population Normal (%)” value (Fibroblast; [3]) of the same compound?
A: 84% and 89%

Q: What about the “Population Pyknosed Nuclei (%)” value (Fibroblast; [3]) of the same compound?
A: 37% and 27%

Q: And the “Population Tubulin-Different-Phenotype (%)” value (Fibroblast; [3])?
A: 92% and 87%

Q: What about the “Total Cell Count” value (Fibroblast; [3]) of the same compound?
A: 153 and 141

Q: What about the “Population Apoptotic (%)” value (U2OS; [4]) of the same compound?
A: 87% and 63%

Q: And the “Population Fragmented Nuclei (%)” value (U2OS; [4])?
A: 24% and 21%

Q: What about the “Population Healthy Nuclei (%)” value (U2OS; [4]) of the same compound?
A: 66% and 68%

Q: What about the “Population Hoechst High Intensity Objects (%)” value (U2OS; [4]) of the same compound?
A: 3% and 1%

Q: And the “Population Membrane Permeable-Phenotype (%)” value (U2OS; [4])?
A: 3% and 2%

Q: And the “Population Mitochondria Different-Phenotype (%)” value (U2OS; [4])?
A: 1% and 2%

Q: What about the “Population Mitotic Cells (%)” value (U2OS; [4]) of the same compound?
A: 12% and 36%

Q: And the “Population Normal (%)” value (U2OS; [4])?
A: 96% and 98%

Q: And the “Population Pyknosed Nuclei (%)” value (U2OS; [4])?
A: 9% and 10%

Q: And the “Population Tubulin-Different-Phenotype (%)” value (U2OS; [4])?
A: 1%

Q: And the “Total Cell Count” value (U2OS; [4])?
A: 263 and 110

Q: And the “Population Apoptotic (%)” value (U2OS; [5])?
A: 57%

Q: What about the “Population Fragmented Nuclei (%)” value (U2OS; [5]) of the same compound?
A: 21% and 16%

Q: And the “Population Healthy Nuclei (%)” value (U2OS; [5])?
A: 55% and 60%

Q: And the “Population Hoechst High Intensity Objects (%)” value (U2OS; [5])?
A: 5% and 3%

Q: And the “Population Membrane Permeable-Phenotype (%)” value (U2OS; [5])?
A: 63% and 35%

Q: What about the “Population Mitochondria Different-Phenotype (%)” value (U2OS; [5]) of the same compound?
A: 44% and 68%

Q: And the “Population Mitotic Cells (%)” value (U2OS; [5])?
A: 42%

Q: What about the “Population Normal (%)” value (U2OS; [5]) of the same compound?
A: 94% and 96%

Q: And the “Population Pyknosed Nuclei (%)” value (U2OS; [5])?
A: 23%

Q: And the “Population Tubulin-Different-Phenotype (%)” value (U2OS; [5])?
A: 65% and 60%

Q: And the “Total Cell Count” value (U2OS; [5])?
A: 240 and 83

Q: What about the “Population Apoptotic (%)” value (U2OS; [6]) of the same compound?
A: 74% and 82%

Q: And the “Population Fragmented Nuclei (%)” value (U2OS; [6])?
A: 20% and 18%

Q: What about the “Population Healthy Nuclei (%)” value (U2OS; [6]) of the same compound?
A: 68% and 69%

Q: What about the “Population Hoechst High Intensity Objects (%)” value (U2OS; [6]) of the same compound?
A: 3% and 1%

Q: And the “Population Membrane Permeable-Phenotype (%)” value (U2OS; [6])?
A: 6% and 9%

Q: And the “Population Mitochondria Different-Phenotype (%)” value (U2OS; [6])?
A: 3% and 2%

Q: What about the “Population Mitotic Cells (%)” value (U2OS; [6]) of the same compound?
A: 25% and 17%

Q: And the “Population Normal (%)” value (U2OS; [6])?
A: 96% and 98%

Q: What about the “Population Pyknosed Nuclei (%)” value (U2OS; [6]) of the same compound?
A: 11%

Q: What about the “Population Tubulin-Different-Phenotype (%)” value (U2OS; [6]) of the same compound?
A: 4% and 6%

Q: What about the “Total Cell Count” value (U2OS; [6]) of the same compound?
A: 322 and 146

Q: What about the “Population Apoptotic (%)” value (U2OS; [1]) of the same compound?
A: 71% and 81%

Q: And the “Population Fragmented Nuclei (%)” value (U2OS; [1])?
A: 20% and 26%

Q: What about the “Population Healthy Nuclei (%)” value (U2OS; [1]) of the same compound?
A: 56% and 62%

Q: And the “Population Hoechst High Intensity Objects (%)” value (U2OS; [1])?
A: 5% and 2%

Q: And the “Population Membrane Permeable-Phenotype (%)” value (U2OS; [1])?
A: 25% and 36%

Q: What about the “Population Mitochondria Different-Phenotype (%)” value (U2OS; [1]) of the same compound?
A: 40% and 59%

Q: What about the “Population Mitotic Cells (%)” value (U2OS; [1]) of the same compound?
A: 28% and 18%

Q: And the “Population Normal (%)” value (U2OS; [1])?
A: 94% and 97%

Q: And the “Population Pyknosed Nuclei (%)” value (U2OS; [1])?
A: 23% and 10%

Q: What about the “Population Tubulin-Different-Phenotype (%)” value (U2OS; [1]) of the same compound?
A: 28% and 50%

Q: What about the “Total Cell Count” value (U2OS; [1]) of the same compound?
A: 262 and 108

Q: And the “Population Apoptotic (%)” value (U2OS; [2])?
A: 77% and 95%

Q: And the “Population Fragmented Nuclei (%)” value (U2OS; [2])?
A: 14% and 15%

Q: What about the “Population Healthy Nuclei (%)” value (U2OS; [2]) of the same compound?
A: 73%

Q: And the “Population Hoechst High Intensity Objects (%)” value (U2OS; [2])?
A: 1%

Q: What about the “Population Membrane Permeable-Phenotype (%)” value (U2OS; [2]) of the same compound?
A: 4% and 6%

Q: And the “Population Mitochondria Different-Phenotype (%)” value (U2OS; [2])?
A: 3% and 5%

Q: What about the “Population Normal (%)” value (U2OS; [2]) of the same compound?
A: 98%

Q: And the “Population Pyknosed Nuclei (%)” value (U2OS; [2])?
A: 11% and 10%

Q: And the “Population Tubulin-Different-Phenotype (%)” value (U2OS; [2])?
A: 2% and 4%

Q: What about the “Total Cell Count” value (U2OS; [2]) of the same compound?
A: 508 and 199

Q: And the “Population Apoptotic (%)” value (U2OS; [3])?
A: 84% and 71%

Q: What about the “Population Fragmented Nuclei (%)” value (U2OS; [3]) of the same compound?
A: 25% and 21%

Q: What about the “Population Healthy Nuclei (%)” value (U2OS; [3]) of the same compound?
A: 51% and 60%

Q: What about the “Population Hoechst High Intensity Objects (%)” value (U2OS; [3]) of the same compound?
A: 6% and 5%

Q: And the “Population Membrane Permeable-Phenotype (%)” value (U2OS; [3])?
A: 15% and 30%

Q: And the “Population Mitochondria Different-Phenotype (%)” value (U2OS; [3])?
A: 15% and 35%

Q: And the “Population Mitotic Cells (%)” value (U2OS; [3])?
A: 15% and 28%

Q: And the “Population Normal (%)” value (U2OS; [3])?
A: 93% and 94%

Q: And the “Population Pyknosed Nuclei (%)” value (U2OS; [3])?
A: 22% and 18%

Q: What about the “Population Tubulin-Different-Phenotype (%)” value (U2OS; [3]) of the same compound?
A: 10% and 23%

Q: What about the “Total Cell Count” value (U2OS; [3]) of the same compound?
A: 331 and 120
